Reference: ChEMBL document CHEMBL1811752, “Synthesis and pharmacological characterization of bicyclic triple reuptake inhibitor 3-aryl octahydrocyclopenta[c]pyrrole analogues” (J Med Chem, 2011)

How the values were obtained:
[1] = target: Sodium-dependent noradrenaline transporter (Homo sapiens, UniProt P23975); experiment: Inhibition of norepinephrine reuptake at NET expressed in MDCK cells; format: cell-based
[2] = target: Sodium-dependent dopamine transporter (Homo sapiens, UniProt Q01959); experiment: Inhibition of dopamine reuptake at DAT expressed in CHO-K1 cells; format: cell-based
[3] = target: Sodium-dependent serotonin transporter (Homo sapiens, UniProt P31645); experiment: Inhibition of serotonin reuptake at SERT expressed in HEK293 cells; format: cell-based
[4] = Half life in human liver microsomes at 3 uM by LC-MS/MS analysis; format: ADME, Microsome
Procedure, shortened: (§1)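 Human or mouse liver microsomes (0.5 mg/mL) incubated with 3 μM compound at 37 °C. Reaction started with NADPH and stopped with methanol containing internal standard. Loss of compound followed over 45 min by LC-MS/MS. Peak area ratio to internal standard plotted against time and the slope of the line taken.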

Cytochrome P450 2D6 = Cytochrome P450 2D6 (Homo sapiens, UniProt P10635); experiment: Inhibition of CYP2D6 in human liver microsomes by LC-MS/MS analysis; format: ADME, Microsome
Procedure, shortened: (§2)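 Human liver microsomes incubated with isoform-specific substrates and compound, typically 0.1–25 μM. Metabolite formation read by LC-MS/MS, […]. IC50 calculated from the decrease in metabolite formation relative to vehicle control.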

[5] = Half life in mouse liver microsomes at 3 uM by LC-MS/MS analysis; format: ADME, Microsome; procedure, shortened: as §1
Cytochrome P450 3A4 = Cytochrome P450 3A4 (Homo sapiens, UniProt P08684); experiment: Inhibition of CYP3A4 in human liver microsomes by LC-MS/MS analysis; format: ADME, Microsome; procedure, shortened: as §2
CYP1A = target: T1, CYP1A (Homo sapiens, UniProt P04798+P05177); experiment: Inhibition of CYP1A in human liver microsomes by LC-MS/MS analysis; format: ADME, Microsome; procedure, shortened: as §2
T1 sequence (P04798 whole entry): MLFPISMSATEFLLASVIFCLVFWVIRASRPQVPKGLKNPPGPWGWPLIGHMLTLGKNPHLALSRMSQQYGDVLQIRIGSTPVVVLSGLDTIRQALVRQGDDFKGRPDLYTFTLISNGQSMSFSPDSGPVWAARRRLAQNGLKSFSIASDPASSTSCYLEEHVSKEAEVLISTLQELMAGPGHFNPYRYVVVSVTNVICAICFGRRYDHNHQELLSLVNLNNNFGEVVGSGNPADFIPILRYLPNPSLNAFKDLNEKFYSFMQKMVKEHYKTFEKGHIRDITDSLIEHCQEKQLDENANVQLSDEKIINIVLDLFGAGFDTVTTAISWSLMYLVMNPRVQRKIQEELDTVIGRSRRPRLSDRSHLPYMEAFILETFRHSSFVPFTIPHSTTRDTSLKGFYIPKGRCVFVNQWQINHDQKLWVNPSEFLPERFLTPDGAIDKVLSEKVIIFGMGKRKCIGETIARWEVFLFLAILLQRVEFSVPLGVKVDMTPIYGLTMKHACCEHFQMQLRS
T1 sequence (P05177 whole entry): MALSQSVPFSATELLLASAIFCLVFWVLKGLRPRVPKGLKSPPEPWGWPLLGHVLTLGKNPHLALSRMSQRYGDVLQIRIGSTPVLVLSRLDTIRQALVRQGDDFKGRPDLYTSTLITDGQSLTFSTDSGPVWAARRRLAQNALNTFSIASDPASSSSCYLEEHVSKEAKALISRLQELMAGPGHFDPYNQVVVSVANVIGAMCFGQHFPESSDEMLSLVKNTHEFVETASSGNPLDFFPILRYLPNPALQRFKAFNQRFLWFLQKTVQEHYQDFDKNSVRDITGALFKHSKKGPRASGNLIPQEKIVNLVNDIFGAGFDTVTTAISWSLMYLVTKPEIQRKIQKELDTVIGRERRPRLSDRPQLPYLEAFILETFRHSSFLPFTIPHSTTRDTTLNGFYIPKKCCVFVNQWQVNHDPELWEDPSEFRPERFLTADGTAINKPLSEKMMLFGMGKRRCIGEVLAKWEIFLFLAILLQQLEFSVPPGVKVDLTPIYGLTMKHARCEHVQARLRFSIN

Cytochrome P450 2C19 = Cytochrome P450 2C19 (Homo sapiens, UniProt P33261); experiment: Inhibition of CYP2C19 in human liver microsomes by LC-MS/MS analysis; format: ADME, Microsome; procedure, shortened: as §2
Cytochrome P450 2C9 = Cytochrome P450 2C9 (Homo sapiens, UniProt P11712); experiment: Inhibition of CYP2C9 in human liver microsomes by LC-MS/MS analysis; format: ADME, Microsome; procedure, shortened: as §2
Sequence of Cytochrome P450 2C9 (P11712 whole entry): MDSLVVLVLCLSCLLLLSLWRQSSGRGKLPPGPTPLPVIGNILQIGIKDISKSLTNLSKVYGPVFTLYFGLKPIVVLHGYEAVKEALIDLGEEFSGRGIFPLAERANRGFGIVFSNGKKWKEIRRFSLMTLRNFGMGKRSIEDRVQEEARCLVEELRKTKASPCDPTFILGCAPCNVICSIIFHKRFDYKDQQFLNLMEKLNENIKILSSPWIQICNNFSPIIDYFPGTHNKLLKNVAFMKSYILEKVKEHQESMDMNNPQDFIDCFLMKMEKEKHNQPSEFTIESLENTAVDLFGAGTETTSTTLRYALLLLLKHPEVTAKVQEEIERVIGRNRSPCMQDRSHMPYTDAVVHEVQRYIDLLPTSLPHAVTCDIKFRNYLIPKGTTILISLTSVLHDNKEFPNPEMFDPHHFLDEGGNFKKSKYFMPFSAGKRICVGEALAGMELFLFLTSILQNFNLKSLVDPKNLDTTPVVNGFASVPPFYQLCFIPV

Sequence of Cytochrome P450 3A4 (P08684 whole entry): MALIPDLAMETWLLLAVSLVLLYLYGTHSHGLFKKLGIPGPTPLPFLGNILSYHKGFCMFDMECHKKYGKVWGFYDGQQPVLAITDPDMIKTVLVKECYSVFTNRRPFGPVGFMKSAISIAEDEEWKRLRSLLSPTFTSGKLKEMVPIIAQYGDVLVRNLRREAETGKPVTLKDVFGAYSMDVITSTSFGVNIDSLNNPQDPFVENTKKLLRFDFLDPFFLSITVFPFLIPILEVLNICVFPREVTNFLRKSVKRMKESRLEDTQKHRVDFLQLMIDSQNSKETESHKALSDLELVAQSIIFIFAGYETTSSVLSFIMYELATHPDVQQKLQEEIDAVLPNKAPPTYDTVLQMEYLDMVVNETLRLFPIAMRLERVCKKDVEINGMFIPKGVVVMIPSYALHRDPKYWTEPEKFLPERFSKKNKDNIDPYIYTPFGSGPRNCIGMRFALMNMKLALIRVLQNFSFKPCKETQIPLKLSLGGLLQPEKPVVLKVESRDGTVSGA
Sequence of Sodium-dependent noradrenaline transporter (P23975 whole entry): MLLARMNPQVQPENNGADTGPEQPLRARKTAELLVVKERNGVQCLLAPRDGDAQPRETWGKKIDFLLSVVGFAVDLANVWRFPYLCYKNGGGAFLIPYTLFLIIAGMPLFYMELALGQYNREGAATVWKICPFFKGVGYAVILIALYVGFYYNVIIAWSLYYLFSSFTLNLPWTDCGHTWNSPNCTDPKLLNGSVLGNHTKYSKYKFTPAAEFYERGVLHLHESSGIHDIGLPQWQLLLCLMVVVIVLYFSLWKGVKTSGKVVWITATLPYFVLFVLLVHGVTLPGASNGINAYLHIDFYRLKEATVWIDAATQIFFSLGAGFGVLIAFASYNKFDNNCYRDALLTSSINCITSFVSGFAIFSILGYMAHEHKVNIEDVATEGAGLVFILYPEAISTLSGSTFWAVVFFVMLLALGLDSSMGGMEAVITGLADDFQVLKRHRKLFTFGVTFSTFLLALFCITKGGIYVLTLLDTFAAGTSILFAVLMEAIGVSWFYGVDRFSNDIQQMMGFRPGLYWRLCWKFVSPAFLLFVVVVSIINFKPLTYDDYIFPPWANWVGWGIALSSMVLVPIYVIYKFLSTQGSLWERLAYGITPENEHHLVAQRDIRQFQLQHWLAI
Sequence of Cytochrome P450 2C19 (P33261 whole entry): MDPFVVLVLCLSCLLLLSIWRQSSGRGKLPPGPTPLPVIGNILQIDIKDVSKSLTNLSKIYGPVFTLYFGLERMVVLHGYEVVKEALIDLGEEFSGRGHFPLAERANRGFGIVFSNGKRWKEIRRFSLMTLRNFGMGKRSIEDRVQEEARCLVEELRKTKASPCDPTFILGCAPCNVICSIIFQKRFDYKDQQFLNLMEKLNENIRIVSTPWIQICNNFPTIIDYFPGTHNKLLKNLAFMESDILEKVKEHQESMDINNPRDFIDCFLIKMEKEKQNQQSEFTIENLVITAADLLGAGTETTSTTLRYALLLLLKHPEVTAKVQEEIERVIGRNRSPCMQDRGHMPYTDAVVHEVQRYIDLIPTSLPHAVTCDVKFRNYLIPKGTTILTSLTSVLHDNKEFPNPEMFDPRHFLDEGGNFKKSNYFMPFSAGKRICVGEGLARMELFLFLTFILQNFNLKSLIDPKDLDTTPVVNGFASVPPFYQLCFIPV
Sequence of Sodium-dependent dopamine transporter (Q01959 whole entry): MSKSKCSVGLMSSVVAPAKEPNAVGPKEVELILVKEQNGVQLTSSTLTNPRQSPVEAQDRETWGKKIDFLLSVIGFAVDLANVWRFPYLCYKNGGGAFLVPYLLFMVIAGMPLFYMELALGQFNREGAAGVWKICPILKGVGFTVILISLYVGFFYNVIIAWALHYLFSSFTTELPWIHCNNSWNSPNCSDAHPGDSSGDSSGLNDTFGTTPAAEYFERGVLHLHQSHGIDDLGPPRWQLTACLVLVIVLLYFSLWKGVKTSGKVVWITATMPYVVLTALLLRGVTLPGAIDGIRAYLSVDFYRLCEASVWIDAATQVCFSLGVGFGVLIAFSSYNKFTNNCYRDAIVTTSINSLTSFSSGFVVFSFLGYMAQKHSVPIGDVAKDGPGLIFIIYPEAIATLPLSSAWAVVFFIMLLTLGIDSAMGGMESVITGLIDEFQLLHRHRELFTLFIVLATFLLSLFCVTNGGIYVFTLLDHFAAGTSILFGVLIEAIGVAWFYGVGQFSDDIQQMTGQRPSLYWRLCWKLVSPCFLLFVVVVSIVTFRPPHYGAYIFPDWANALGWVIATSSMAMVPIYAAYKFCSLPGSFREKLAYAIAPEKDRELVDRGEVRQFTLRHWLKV
Sequence of Sodium-dependent serotonin transporter (P31645 whole entry): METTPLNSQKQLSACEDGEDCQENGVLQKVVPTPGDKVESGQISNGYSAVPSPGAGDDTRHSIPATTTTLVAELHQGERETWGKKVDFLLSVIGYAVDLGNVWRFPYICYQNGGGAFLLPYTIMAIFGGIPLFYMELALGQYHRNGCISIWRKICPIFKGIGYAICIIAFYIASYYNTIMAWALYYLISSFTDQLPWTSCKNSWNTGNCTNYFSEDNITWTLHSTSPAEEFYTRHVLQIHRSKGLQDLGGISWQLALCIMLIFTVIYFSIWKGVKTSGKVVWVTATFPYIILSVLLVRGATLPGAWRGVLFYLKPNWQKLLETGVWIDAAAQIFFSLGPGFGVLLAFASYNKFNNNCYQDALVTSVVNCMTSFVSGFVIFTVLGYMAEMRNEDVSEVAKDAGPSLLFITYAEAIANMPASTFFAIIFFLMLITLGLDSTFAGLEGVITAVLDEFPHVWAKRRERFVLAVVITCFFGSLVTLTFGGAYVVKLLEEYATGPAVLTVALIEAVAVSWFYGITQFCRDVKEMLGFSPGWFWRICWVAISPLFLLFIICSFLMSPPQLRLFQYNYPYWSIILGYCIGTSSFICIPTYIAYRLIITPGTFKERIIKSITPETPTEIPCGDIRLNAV
Sequence of Cytochrome P450 2D6 (P10635 whole entry, canonical isoform): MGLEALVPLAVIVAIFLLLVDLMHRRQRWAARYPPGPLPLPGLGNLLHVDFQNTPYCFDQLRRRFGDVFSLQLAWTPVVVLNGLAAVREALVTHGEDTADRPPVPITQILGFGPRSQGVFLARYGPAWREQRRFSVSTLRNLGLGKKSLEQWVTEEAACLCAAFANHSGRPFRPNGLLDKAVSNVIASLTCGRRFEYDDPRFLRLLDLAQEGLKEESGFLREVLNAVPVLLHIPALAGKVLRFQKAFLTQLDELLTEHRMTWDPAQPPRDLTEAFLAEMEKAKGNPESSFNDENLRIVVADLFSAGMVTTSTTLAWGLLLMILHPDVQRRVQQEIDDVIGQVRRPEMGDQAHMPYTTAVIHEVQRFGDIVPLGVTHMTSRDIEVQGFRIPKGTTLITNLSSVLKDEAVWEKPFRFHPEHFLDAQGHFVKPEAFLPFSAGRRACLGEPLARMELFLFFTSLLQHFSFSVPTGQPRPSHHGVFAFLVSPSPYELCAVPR

Compound	IC50 [1] [nM]	IC50 [2] [nM]	IC50 [3] [nM]	half-life at 3 µM [4] [min]	IC50 (Cytochrome P450 2D6) [nM]	half-life at 3 µM [5] [min]	IC50 (Cytochrome P450 3A4) [nM]	IC50 (CYP1A) [nM]	IC50 (Cytochrome P450 2C19) [nM]	IC50 (Cytochrome P450 2C9) [nM]
Clc1ccc([C@]23CCCC[C@@H]2CNC3)cc1Cl (racemic; 19b)	2140	457	1910	–	–	–	–	–	–	–
CN1C[C@@H]2CCC[C@]2(c2ccc(F)c(F)c2)C1 (racemic)	6460	2820	1100	–	–	–	–	–	–	–
CN1C[C@@H]2CCC[C@]2(c2ccc3ccccc3c2)C1 (racemic)	468	100	3.55	–	–	–	–	–	–	–
CN1C[C@@H]2CCC[C@]2(c2ccc(Cl)c(Cl)c2)C1 (racemic)	24	67.6	8.91	–	–	–	–	–	–	–
CN1C[C@H]2CCCC[C@@]2(c2ccc3ccccc3c2)C1	537	61.7	12.6	17	13600	7	–	–	–	–
CN1C[C@@H]2CCCC[C@]2(c2cccc3ccccc23)C1 (racemic)	417	1320	162	–	–	–	–	–	–	–
CN1C[C@@H]2CCCC[C@]2(c2cccc3ccccc23)C1	> 10000	3310	977	–	–	–	–	–	–	–
CN1C[C@@H]2CCC[C@]2(c2ccc(Cl)c(Cl)c2)C1 (single isomer, unassigned)	95.5	47.9	83.2	28	4350	27	12700	1490	2220	9830
CN1C[C@@H]2CCCC[C@]2(Cc2ccc(Cl)c(Cl)c2)C1 (stereo in doubt)	4470	490	339	–	–	–	–	–	–	–
CN1C[C@@H]2CCCC[C@]2(c2ccc3ccccc3c2)C1 (racemic)	537	20.4	4.79	–	–	–	–	–	–	–
CN1C[C@@H]2CCCC[C@]2(c2ccc(Cl)cc2Cl)C1 (racemic)	912	1290	347	–	–	–	–	–	–	–
c1ccc2cc([C@@]34CCC[C@@H]3CNC4)ccc2c1	60.3	30.2	120	28	10800	56	10700	710	7190	14400
c1ccc2cc([C@]34CCC[C@H]3CNC4)ccc2c1	14.1	33.9	13.5	25	9420	26	2650	4130	> 25000	> 25000
Clc1ccc([C@]23CCCC[C@@H]2CNC3)cc1Cl (racemic; 19a)	6030	1020	1820	–	–	–	–	–	–	–
Clc1ccc([C@]23CCCC[C@H]2CNC3)cc1Cl (racemic)	112	204	115	–	–	–	–	–	–	–
COc1cccc([C@]23CCC[C@H]2CN(C)C3)c1 (racemic)	> 10000	> 10000	692	–	–	–	–	–	–	–
COc1cccc([C@]23CCCC[C@H]2CN(C)C3)c1 (racemic)	2450	3390	148	–	–	–	–	–	–	–
Clc1ccc(C[C@]23CCCC[C@H]2CNC3)cc1Cl	5370	501	661	–	–	–	–	–	–	–
